Source: ChEMBL document CHEMBL3112527, “Quinoline-pyrimidine hybrids: synthesis, antiplasmodial activity, SAR, and mode of action studies” (J Med Chem, 2014)
pIC50: −log10 of the molar value. ≈ marks a conversion by molar mass, not a printed value. Calls of active or inactive are those of the source. The rule behind the calls is not given here.

What was measured:
Sindbis virus = assay: Antiviral activity against Sindbis virus infected in African green monkey Vero cells assessed as inhibition of virus-induced cytopathicity; format: functional, organism-based
[1] = Solubility of the compound in octanol at pH 7.4 by HPLC analysis; format: physicochemical
[2] = Aqueous solubility of the compound in PBS buffer at pH 7.4 after 24 hrs by HPLC analysis; format: physicochemical; settings: pH 7.4, 24 h
Human alphaherpesvirus 1 [3] = assay: Antiviral activity against HSV-1 KOS infected in HEL cells assessed as inhibition of virus-induced cytopathicity; format: functional, organism-based
Outline: (§1)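 Confluent monolayers (HEL, Vero, HeLa or CrFK, as applicable) were inoculated with 100 CCID50 of virus, with 1 CCID50 being the dose that infects 50% of cultures. Infection ran in the presence of varying compound concentrations. Inhibition of virus-induced cytopathicity was scored against infected cultures left untreated.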

[4] = Selectivity index, ratio of CC50 for cat CRFK cells to IC50 for chloroquine-resistant asexual erythrocytic stage of Plasmodium falciparum Dd2; format: functional
Outline: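 Ratio of CRFK CC50 (μM) to Dd2 IC50 […]. CC50 is the 50% cytotoxic concentration in feline kidney CRFK cells, measured as cell viability by colorimetric formazan-based MTS assay. Dd2 IC50 is from the parasite LDH growth-inhibition assay.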

Escherichia coli = assay: Binding affinity to Escherichia coli pUC18 DNA by fluorescence spectrophotometric analysis
Outline: (§2)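 Steady-state fluorescence titration at ambient temperature, with excitation at 330 nm and emission at 376 nm. […] Binding constant derived from the emission changes.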

DNA [5] = assay: Binding affinity to calf thymus DNA by fluorescence spectrophotometric analysis; format: nucleic-acid assay; settings: Bos taurus; outline: as §2
[6] = n-octanol-PBS buffer distribution coefficient, log D of the compound at pH 7.4 after 24 hrs by HPLC analysis; format: physicochemical
Human alphaherpesvirus 3 = assay: Antiviral activity against Varicella-zoster virus infected in HEL cells assessed as inhibition of virus-induced cytopathicity; format: functional, organism-based
Human alphaherpesvirus 2 = assay: Antiviral activity against HSV-2 G infected in HEL cells assessed as inhibition of virus-induced cytopathicity; format: functional, organism-based; settings: strain G; outline: as §1
Coxsackievirus B4 [7] = assay: Antiviral activity against Coxsackievirus B4 infected in human HeLa cells assessed as inhibition of virus-induced cytopathicity; format: functional, organism-based; outline: as §1
Plasmodium falciparum [8] = assay: Antiplasmodial activity against chloroquine-sensitive asexual erythrocytic stage of Plasmodium falciparum D10 assessed as parasite growth inhibition by lactate dehydrogenase assay; format: functional, organism-based
Outline: (§3)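 Parasite lactate dehydrogenase assay (modified Makler method). Samples held as 20 mg/mL stocks in DMSO, diluted on test day. Full dose-response: starting at 10 μg/mL, 2-fold serial dilution in complete medium over 10 concentrations down to 0.02 μg/mL. Chloroquine, artesunate and MMV390048 served as references. IC50 from nonlinear dose-response curve fitting; mean of three independent experiments.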

Plasmodium falciparum [9] = assay: Potency index, ratio of chloroquine IC50 to compound IC50 for chloroquine-resistant asexual erythrocytic stage of Plasmodium falciparum Dd2; format: functional
[10] = system: Mammalian orthoreovirus 1; assay: Antiviral activity against Reovirus 1 infected in African green monkey Vero cells assessed as inhibition of virus-induced cytopathicity; format: functional, organism-based; outline: as §1
Punta Toro virus = assay: Antiviral activity against Punta Toro virus infected in African green monkey Vero cells assessed as inhibition of virus-induced cytopathicity; format: functional, organism-based; outline: as §1
Human betaherpesvirus 5 [11] = assay: Antiviral activity against Cytomegalovirus Davis infected in HEL cells assessed as inhibition of virus-induced cytopathicity; format: functional, organism-based
Felid alphaherpesvirus 1 = assay: Antiviral activity against Feline herpesvirus infected in cat CRFK cells assessed as inhibition of virus-induced cytopathicity; format: functional, organism-based; outline: as §1
Ferriprotoporphyrin IX [12] = assay: Binding affinity to monomeric Fe(III)PPIX at pH 7.4
Outline: (§4)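 UV-vis titration of monomeric Fe(III)PPIX (2.4 μM) with stepwise additions of compound (0−69 μM, in DMSO), in aqueous DMSO. Buffer was 0.02 M HEPES at pH 7.4 or 0.02 M MES at pH 5.6. Decrease of the Soret band at 402 nm was followed. Association constants were calculated from the titration curves. Stoichiometry was taken from Job's plot.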

Plasmodium falciparum [13] = assay: Antiplasmodial activity against chloroquine-resistant asexual erythrocytic stage of Plasmodium falciparum Dd2 assessed as parasite growth inhibition by lactate dehydrogenase assay; format: functional, organism-based; outline: as §3
Vaccinia virus = assay: Antiviral activity against Vaccinia virus infected in HEL cells assessed as inhibition of virus-induced cytopathicity; format: functional, organism-based; settings: Orthopoxvirus vaccinia
Outline: (§5)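 Confluent monolayers in 96-well plates were inoculated with 100 CCID50 of virus in the presence of varying concentrations of compound. Read-out was inhibition of virus-induced cytopathicity, compared with untreated infected cultures. Cytotoxicity was judged microscopically or by MTT viability staining.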

Coxsackievirus B4 [14] = assay: Antiviral activity against Coxsackievirus B4 infected in African green monkey Vero cells assessed as inhibition of virus-induced cytopathicity; format: functional, organism-based; outline: as §1
[15] = Cytotoxicity against cat CRFK cells assessed as cell viability by MTS assay; format: cell-based, Felis catus
Outline: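 CRFK cells were exposed to varying sample concentrations. Cell viability was measured with the colorimetric formazan-based MTS assay, and the 50% cytotoxic concentration (CC50) was derived from it.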

Human alphaherpesvirus 1 [16] = assay: Antiviral activity against thymidine kinase-negative acyclovir-resistant HSV-1 KOS infected in HEL cells assessed as inhibition of virus-induced cytopathicity; format: functional, organism-based; outline: as §5
Human betaherpesvirus 5 [17] = assay: Antiviral activity against Cytomegalovirus AD169 infected in HEL cells assessed as inhibition of virus-induced cytopathicity; format: functional, organism-based
[18] = system: Respiratory syncytial virus; assay: Antiviral activity against Respiratory syncytial virus infected in human HeLa cells assessed as inhibition of virus-induced cytopathicity; format: functional, organism-based; outline: as §1
DNA [19] = assay: Binding affinity to calf thymus DNA at 5:1 DNA to compound ratio by spectrophotometric analysis (reference value: 59.5 degC); format: nucleic-acid assay; settings: Bos taurus
[20] = system: Vesicular stomatitis virus; assay: Antiviral activity against Vesicular stomatitis virus infected in HEL cells assessed as inhibition of virus-induced cytopathicity; format: functional, organism-based; outline: as §5
Ferriprotoporphyrin IX [21] = assay: Binding affinity to monomeric Fe(III)PPIX at 5 umol by mass spectra analysis
Outline: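 Solution-phase mass spectra were recorded after adding monomeric heme (5 μmol) to the compound (5 μmol) in 40% aqueous DMSO. The region between 1008 and 1024 Da was examined for adduct signals.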

Ferriprotoporphyrin IX [22] = assay: Binding affinity to monomeric Fe(III)PPIX by 1H NMR spectra analysis
HEL = assay: Cytotoxicity against HEL cells assessed as alteration of cell morphology by microscopic analysis; format: cell-based; settings: human
Outline: (§6)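 Cells (Vero, HEL, MDCK or HeLa) were exposed to a range of sample concentrations. The value reported is the concentration required to cause a microscopically detectable alteration of normal cell morphology.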

[23] = Cytotoxicity against human HeLa cells assessed as alteration of cell morphology by microscopic analysis; format: cell-based; settings: read-out: MIC; outline: as §6
Feline coronavirus = assay: Antiviral activity against Feline coronavirus infected in cat CRFK cells assessed as inhibition of virus-induced cytopathicity; format: functional, organism-based; outline: as §1
Ferriprotoporphyrin IX [24] = assay: Binding affinity to monomeric Fe(III)PPIX at pH 5.6; outline: as §4
Heme [25] = assay: Binding affinity to heme assessed as inhibition of beta-hematin formation at 1.2 equiv after 1 hr by FT-IR spectroscopic analysis
Influenza A virus H3N2 = assay: Antiviral activity against Influenza A virus H3N2 infected in MDCK cells assessed as inhibition of virus-induced cytopathicity; format: functional, organism-based; outline: as §5
Influenza A virus = assay: Antiviral activity against influenza A virus H1N1 infected in MDCK cells assessed as inhibition of virus-induced cytopathicity; format: functional, organism-based; outline: as §5
DNA [26] = assay: Binding affinity to calf thymus DNA assessed as hypochromic shift at 66.6 uM after 5 mins by UV-spectrophotometric analysis; format: nucleic-acid assay; settings: Bos taurus
[27] = system: Vesicular stomatitis virus; assay: Antiviral activity against Vesicular stomatitis virus infected in human HeLa cells assessed as inhibition of virus-induced cytopathicity; format: functional, organism-based; outline: as §5
Vero = assay: Cytotoxicity against African green monkey Vero cells assessed as alteration of cell morphology by microscopic analysis; format: cell-based; settings: chlorocebus sabaeus; outline: as §6
Human respirovirus 3 = assay: Antiviral activity against parainfluenza virus 3 infected in African green monkey Vero cells assessed as inhibition of virus-induced cytopathicity; format: functional, organism-based; outline: as §1
MDCK = assay: Cytotoxicity against MDCK cells assessed as alteration of cell morphology by microscopic analysis; format: cell-based, Canis lupus familiaris; settings: dog; outline: as §6
Heme [28] = assay: Binding affinity to mu-oxodimeric heme at pH 5.8
Outline: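 μ-Oxo dimer heme (10 μM) in 20 mM phosphate buffer, pH 5.8, titrated stepwise with compound (0.3−16 μM). Decrease in absorbance at 362 nm was monitored, and the binding constant was calculated from the titration curve.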

HeLa = assay: Cytotoxicity against human HeLa cells assessed as growth inhibition by MTT assay; format: cell-based
DNA [29] = assay: Binding affinity to calf thymus DNA at 5:1 DNA to compound ratio by spectrophotometric analysis; format: nucleic-acid assay; settings: Bos taurus

## Clc1ccc2c(NCCCNc3nccc(N4CCCCC4)n3)ccnc2c1
Sindbis virus
  inhibition: inactive
[1]
  solubility: 1.74 µM (≈ 0.691 µg/mL)
[2]
  solubility: 0.25 µM (≈ 0.0992 µg/mL)
Human alphaherpesvirus 1 [3]
  inhibition: inactive
[4]
  Ratio CC50/IC50: 228
Escherichia coli
  log Ks: 3.99
DNA [5]
  log Ks: 3.64
[6]
  logD at 24 h: 0.845
Human alphaherpesvirus 3
  inhibition: inactive
Human alphaherpesvirus 2
  inhibition: inactive
Coxsackievirus B4 [7]
  inhibition: inactive
Plasmodium falciparum [8]
  pIC50: 7.65
Plasmodium falciparum [9]
  Ratio IC50: 3.2
[10]
  inhibition: inactive
Punta Toro virus
  inhibition: inactive
Human betaherpesvirus 5 [11]
  inhibition: inactive
Felid alphaherpesvirus 1
  inhibition: inactive
Ferriprotoporphyrin IX [12]
  log Ks: 4.63
Plasmodium falciparum [13]
  pIC50: 7.37
Vaccinia virus
  inhibition: inactive
Coxsackievirus B4 [14]
  inhibition: inactive
[15]
  CC50: 9800 nM
Human alphaherpesvirus 1 [16]
  inhibition: inactive
Human betaherpesvirus 5 [17]
  inhibition: inactive
[18]
  inhibition: inactive
DNA [19]
  Tm: 67.8 °C
[20]
  inhibition: inactive
Ferriprotoporphyrin IX [21]
  Activity: Active
Ferriprotoporphyrin IX [22]
  Activity: Active
HEL
  Activity: Non-toxic
[23]
  MCC: 100 µM
Feline coronavirus
  inhibition: inactive
Ferriprotoporphyrin IX [24]
  log Ks: 4.59
Heme [25]
  inhibition: Active
Influenza A virus H3N2
  inhibition: inactive
Influenza A virus
  inhibition: inactive
DNA [26]
  Activity: 23%
[27]
  inhibition: inactive
Vero
  Activity: Non-toxic
Human respirovirus 3
  inhibition: inactive
MDCK
  Activity: Non-toxic
Heme [28]
  log Ks: 5.84

## CCN(CC)CCCC(C)Nc1ccnc2cc(Cl)ccc12 (stereo not given) [CHLOROQUINE PHOSPHATE]
HeLa
  pIC50: 4.52
DNA [29]
  Activity: Active

## Clc1ccc2c(NCCCNc3ccnc(Cl)n3)ccnc2c1
Sindbis virus
  inhibition: inactive
[1]
  solubility: 1.01 µM (≈ 0.352 µg/mL)
[2]
  solubility: 0.6 µM (≈ 0.209 µg/mL)
Human alphaherpesvirus 1 [3]
  inhibition: inactive
[4]
  Ratio CC50/IC50: >483
[6]
  logD at 24 h: 0.229
Human alphaherpesvirus 3
  inhibition: inactive
Human alphaherpesvirus 2
  inhibition: inactive
Coxsackievirus B4 [7]
  inhibition: inactive
Plasmodium falciparum [8]
  pIC50: 6.57
[10]
  inhibition: inactive
Punta Toro virus
  inhibition: inactive
Human betaherpesvirus 5 [11]
  inhibition: inactive
Felid alphaherpesvirus 1
  inhibition: inactive
Plasmodium falciparum [13]
  pIC50: 6.68
Vaccinia virus
  inhibition: inactive
Coxsackievirus B4 [14]
  inhibition: inactive
[15]
  CC50: > 100000 nM
Human alphaherpesvirus 1 [16]
  inhibition: inactive
Human betaherpesvirus 5 [17]
  inhibition: inactive
[18]
  inhibition: inactive
[20]
  inhibition: inactive
[23]
  MCC: > 100 µM
Feline coronavirus
  inhibition: inactive
Influenza A virus H3N2
  inhibition: inactive
Influenza A virus
  inhibition: inactive
[27]
  inhibition: inactive
Human respirovirus 3
  inhibition: inactive

## Clc1ccc2c(NCCCNc3ccnc(N4CCCCC4)n3)ccnc2c1
Sindbis virus
  inhibition: inactive
[1]
  solubility: 2.02 µM (≈ 0.802 µg/mL)
[2]
  solubility: 0.32 µM (≈ 0.127 µg/mL)
Human alphaherpesvirus 1 [3]
  inhibition: inactive
[4]
  Ratio CC50/IC50: 334
[6]
  logD at 24 h: 0.801
Human alphaherpesvirus 3
  inhibition: inactive
Human alphaherpesvirus 2
  inhibition: inactive
Coxsackievirus B4 [7]
  inhibition: inactive
Plasmodium falciparum [8]
  pIC50: 7.18
[10]
  inhibition: inactive
Punta Toro virus
  inhibition: inactive
Human betaherpesvirus 5 [11]
  inhibition: inactive
Felid alphaherpesvirus 1
  inhibition: inactive
Plasmodium falciparum [13]
  pIC50: 6.78
Vaccinia virus
  inhibition: inactive
Coxsackievirus B4 [14]
  inhibition: inactive
[15]
  CC50: 55000 nM
Human alphaherpesvirus 1 [16]
  inhibition: inactive
Human betaherpesvirus 5 [17]
  inhibition: inactive
[18]
  inhibition: inactive
[20]
  inhibition: inactive
[23]
  MCC: 20 µM
Feline coronavirus
  inhibition: inactive
Influenza A virus H3N2
  inhibition: inactive
Influenza A virus
  inhibition: inactive
[27]
  inhibition: inactive
Human respirovirus 3
  inhibition: inactive
